Screening results (PubChem)
tolC growth inh: blocks growth of E. coli BW25113 tolC mutant. OD615. growth inhibition, % at 10 µM (by protocol). actives 2.2% (n = 65,000). AID 573;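 active = growth inhibition at or above a cutoff equal to the mean over every tested compound plus 3 SD, cut at about 60% in these data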;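 also: growth measured after 20 h incubation at 37 °C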
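System: E. coli ΔtolC::kan strain BW25113; Buffer or medium: LB broth supplemented with 50 µg/mL kanamycin; Compound: 10 µM final, single dose; Incubation: bacterial growth with compound for 20 h at 37 °C; Signal: A615 absorbance measurement; Evaluation: growth inhibition in percent.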
PostGolgi yeast: growth inhibition of a yeast mutant, post-Golgi transport screen; inhibition, % at 10 µM; AID 739; post-Golgi transport phenotypic cell assay; actives 0.9% (n = 98,000);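 also: yeast cells grown in 1536-well plates; yeast grown about 18 h at 30C before absorbance read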
E coli WT exp: E. coli BW25113 growth inhibition, expanded screen; OD600 absorbance; growth inhibition, % at 100 µM; actives 0.15% (n = 98,000);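 active = growth inhibition above about 50% at one test dose, limit read from the data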;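 also: growth measured after 20 h incubation at 37 °C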
EphB4 ephrin blk: EphB4-ephrin-B2 interaction antagonism; P54760; EphB4 LBD / TNYL-RAW-Alexa532 peptide, fluorescence polarization; inhibition, % at 7 µM; actives 0.15% (n = 97,000); AID 720;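 active = inhibition above the screen-wide mean inhibition plus 3 SD, cut at about 15% in these data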;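 also: 0% = DMSO wells and 100% = excess unlabeled TNYL-RAW peptide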
PostGolgi ctrl: inhibits growth of the yeast control strain | efflux-deficient yeast background strain, growth absorbance A615, 16 h | AID 738 | inhibition, % at 10 µM | actives 5% (n = 98,000)
Starred values were filed as active, the others as inactive; · = no result shown. Rows were chosen to be rich in hits. Some 6% of all compounds tested hit in one or more screens of this group. Rule as the data show it, unless noted: active = inhibition above about 30%; inactive = the rest.

SMILES	tolC growth inh	PostGolgi yeast	E coli WT exp	EphB4 ephrin blk	PostGolgi ctrl
COc1ccc(Nc2nc3ccccc3nc2NS(=O)(=O)c2cccs2)cc1	·	6	-2	1	35*
CCCCn1c(-c2csc3c2CCCC3)n[nH]c1=S	·	5	17	2	19
CCNC(=O)/C(=C/c1ccco1)NC(=O)/C=C/c1ccccc1	·	-4	-3	-17	-1
Cc1cc(C)cc(NC(=O)c2nccnc2C(=O)O)c1	·	-6	-2	-2	4
O=C(CSc1ccc2ccccc2c1)Nc1ccncc1	·	103*	8	-4	92*
CCOC(=O)Cc1csc(NC(=S)NC(=O)c2ccccc2C)n1	·	-4	-4	3	0
N#CC1=C(N)C(C#N)(C#N)C(c2cccnc2)C2CCCC=C12 (centres undefined)	2	3	9	-2	14
Cc1cccc(Cn2c(N3CCCCC3C)nc3c2c(=O)[nH]c(=O)n3C)c1 (centres undefined)	18	1	5	3	31*
CCc1ccc(NS(=O)(=O)c2ccc3[nH]cc(C(=O)NCC4CCCO4)c(=O)c3c2)cc1 (centres undefined)	57	-12	2	-8	12
O=C(COc1ccc(S(=O)(=O)NC2CCCCC2)cc1)N1CCN(c2cccc(Cl)c2)CC1	·	14	-10	2	41*
CCc1ccc(NC(=O)C(=O)NCCN2CCN(C(=O)c3ccco3)CC2)cc1	·	·	·	6	·
Cc1ccc(-c2ccc(/C=N/c3ncn[nH]3)o2)cc1Cl	-1	-5	13	1	34*
CCC(C)(C)n1nnnc1C(c1cc(OC)ccc1OC)N1CCC(C(N)=O)CC1 (centres undefined)	·	·	·	9	·
CCc1nnc(NC(=O)C2CCCN2S(=O)(=O)c2ccc(C)cc2)s1 (centres undefined)	-9	0	1	-6	8
c1ccc(-n2nnnc2SCc2cccc3nsnc23)cc1	24	-6	-12	-2	17
CCS(=O)(=O)N1CCN(c2ccc([N+](=O)[O-])c(NCc3ccccc3)c2)CC1	·	23	-11	1	11
CCOC(=O)C(NC(=O)Nc1ncccn1)(Oc1ccccc1)C(F)(F)F (centres undefined)	-27	-1	2	0	32*
N#CCc1c(C#N)c(N)nc(N2CCN(c3ccc(F)cc3)CC2)c1C#N	·	17	-5	-2	47*
Cc1cc(C)c(S(=O)(=O)NCCn2ccc3ccccc32)c(C)c1	·	0	3	6	57*
CN(C)S(=O)(=O)N(Cc1ccc(Br)cc1)c1ccccc1	88*	15	8	1	13
Cc1cccc(Nc2nc(-c3ccccn3)cs2)n1	98*	25	37	-2	13
Cc1ccc2c(c1)c1ncnc(N3CCC4(CC3)OCCO4)c1n2C	18	-2	4	-2	19
c1ccc(CCn2c3ccccc3c3nnc(SCc4ccc5nonc5c4)nc32)cc1	·	22	-19	5	10
CCn1c(SCC(=O)Nc2nc(-c3ccccc3)cs2)nnc1-c1ccccc1O	86*	3	-1	5	42*
COc1ccc(-c2[nH]c(-c3ccc(C(=O)O)cc3)nc2-c2ccccc2)cc1	·	-3	0	1	29
SMILES	tolC growth inh	PostGolgi yeast	E coli WT exp	EphB4 ephrin blk	PostGolgi ctrl
CSc1cccc(NC(=O)C(C)NS(=O)(=O)c2ccc(F)cc2)c1 (centres undefined)	·	0	1	1	2
C=CC[N+](C)(C)CCCNC(=O)/C=N/O	-4	·	·	·	·
COc1ccc2nc(NC(=O)C3CCN(S(=O)(=O)c4cccnc4)CC3)sc2c1	·	2	3	3	17
O=C(Nc1cc2c3c(c1)C1CCCC1CN3CC1CCCC21)c1ccccc1 (centres undefined)	·	2	2	13	9
COc1cccc(COc2ccccc2C2Nc3ccc(Br)cc3C(=O)N2NC(=O)c2ccncc2)c1 (centres undefined)	·	-9	-4	-2	24
CC1CCCN(CCOCCOc2ccc(Cl)cc2Br)C1 (centres undefined)	·	103*	28	0	22
O=C(NCCO)c1cccc(Nc2nc(-c3ccccc3)c3cc(Cl)ccc3n2)c1	·	5	3	-1	49*
CCCCCOC(=O)C1=C(C)Nc2nnnn2C1c1ccccc1Cl (centres undefined)	·	46*	13	5	48*
COc1cc(-c2nnc(-c3ccncc3)o2)ccc1OCc1ccccc1	-26	12	-8	7	9
CCc1nnc(NC(=O)CSc2nnc(-c3cc4ccccc4cc3O)n2CC)s1	53	11	2	·	7
Cc1cc(C(=O)CN2C(=O)NC3(CCCCC3)C2=O)c(C)n1Cc1ccc2c(c1)OCO2	9	-5	-2	0	-1
O=C(NCCCN1CCN(Cc2ccccc2)CC1)C1CCN(c2nnc(-n3cccc3)s2)CC1	-9	6	1	·	-4
c1ccc(Nc2ncnc3sc4c(c23)CCC4)cc1	·	-2	-9	0	6
CN(Cc1ccccc1)c1nc2c(c(=O)n(C)c(=O)n2C)n1CCCc1ccccc1	100*	0	-16	2	43*
CC(=O)Nc1cccc(C(=O)OC(C(=O)c2ccc(C)cc2)c2ccccc2)c1 (centres undefined)	·	-11	-8	3	33*
Cc1cc(Cl)ccc1NC(=S)NCCC(c1ccccc1)c1ccccc1	·	1	-22	0	14
CCSCc1nnc(SCC(=O)Nc2nc3ccccc3s2)n1C	-9	7	-1	4	36*
COc1ccc(-c2cc(-c3ccc(OC)cc3)[nH]n2)cc1	49	20	0	1	33*
O=S(=O)(Nc1cccc(CCc2ccccn2)c1)c1ccc2ccccc2c1	·	6	-17	2	32*
Cc1cc(C)nc(-n2nc(C)c3c(C(F)(F)F)cc(=O)[nH]c32)n1	·	-1	-6	2	12
CCCCc1ccc(/C=C2\C(=O)c3ccccc3C(O)=C2C(=O)OCC)cc1	·	-14	-12	-10	14
N#CCCN1CCN(C(=S)c2ccc(-c3ccc(Cl)c(Cl)c3)o2)CC1	55	8	-33	-4	33*
COCCCn1cc(C(=O)c2cc(OC)ccc2OCC(=O)Nc2cc(C)on2)cc(C#N)c1=O	·	-6	-15	9	14
CCCCS(=O)(=O)NC1=NCN(C2CCN(Cc3ccccc3)CC2)CN1	-14	·	·	5	·
CCOC(=O)c1ccc(N2C(=O)c3n[nH]c(C)c3C2c2ccc(OC)cc2)cc1 (centres undefined)	13	1	3	-3	5
O=S(=O)(Nc1ccc(-c2nc3ccccc3o2)cc1)c1ccccc1	93*	-2	0	-8	39*
COc1ccc(CCn2c(C)cc(C(=O)CSc3nnc(N)s3)c2C)cc1	21	0	3	16*	21
CC1CN(C2CCN(S(=O)(=O)c3ccc4ccccc4c3)CC2)CC(C)O1 (centres undefined)	5	83*	6	-3	38*
O=C(c1cc2ccccc2oc1=O)N(Cc1ccco1)Cc1cccs1	18	-5	3	2	49*
Cc1ccc(S(=O)(=O)N2CCN(C3CCC(c4ccccc4)CC3)CC2)cc1 (centres undefined)	·	89*	-6	-4	96*
